MC4R barr agon: MC4R agonists recruiting beta-arrestin, primary screen, cell-based, luminescence, agonist arm of biased-ligand search. Melanocortin receptor 4 (Homo sapiens), P32245. U2OS MC4R beta-arrestin complementation; percent of melanotan II response, DMSO zero. 360,000 compounds, 0.98% hits. activation, % at 8.9 µM;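 active means activation above a per-plate cutoff, the mean activation of sample wells on that plate plus 3 SD, cut at about 8% in these data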
Target sequence (P32245 whole entry, looked up): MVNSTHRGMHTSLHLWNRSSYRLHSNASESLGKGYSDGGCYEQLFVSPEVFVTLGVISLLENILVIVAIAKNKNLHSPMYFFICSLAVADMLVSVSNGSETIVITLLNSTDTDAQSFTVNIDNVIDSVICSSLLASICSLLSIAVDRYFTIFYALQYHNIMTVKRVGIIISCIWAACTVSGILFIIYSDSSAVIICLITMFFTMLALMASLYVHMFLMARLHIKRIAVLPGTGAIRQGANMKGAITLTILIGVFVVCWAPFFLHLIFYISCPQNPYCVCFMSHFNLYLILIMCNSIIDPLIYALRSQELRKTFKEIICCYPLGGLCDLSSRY
TAG inh: inhibitors of triacylglycerol accumulation, primary screen, cell-based, uHTS, fluorescence, H9c2; H9c2 cells, Nile Red lipid (TAG) fluorescence; cells loaded with 200 µM oleic acid; inhibition, % at 12.5 µM; 230,000 compounds, 0.66% hits;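 active means pattern-corrected inhibition of lipid staining of at least 50% with the nuclear-stain viability signal not falling by more than 50%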;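 further: 0% = DMSO wells and 100% = triacsin C control wells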
MC4R antagonist: MC4R antagonists of cAMP signaling, primary screen, cell-based, TR-FRET, antagonist arm of biased-ligand search; Melanocortin receptor 4 (Homo sapiens), P32245; MC4R-expressing cells, MTII-stimulated cAMP, LANCE TR-FRET; inhibition, % at 6.5 µM; 360,000 compounds, 0.48% hits; AID 540295, 2011;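 active means inhibition above its plate's cutoff, the mean of tested wells on that plate plus 3 SD, cut at about 29% in these data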;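 further: 0% = Melanotan II alone and 100% = Melanotan II plus saturating MCL0020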
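Material – human MC4R-expressing U2OS cells · Repeats – no replicates · Detection – TR-FRET with Eu-cAMP and labeled anti-cAMP, 671 nm · Times – compound 30 min, challenge 1 h, detection 1 h · Compound – single nominal compound dose of 6.5 µM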
Calb FLC: C. albicans growth inhibition with fluconazole, primary screen, CaCi-2 strain, Alamar Blue fluorescence; C. albicans CaCi-2 + fluconazole, 48 h; growth inhibition, % (concentration not given with the values); 300,000 compounds, 0.57% hits; AID 1979, 2009;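 active means growth inhibition above about 58% in most replicates, limit read from the data, passing the limit was not always enough; inconclusive means exactly half the replicates above a set limit; inactive means most replicates below a set limit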;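 further: all wells also contain fluconazole at 8 µg/ml as a sub-toxic cotreatment; 0% = median of DMSO wells and 100% = median of geldanamycin control wells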
Efflux pump inh: inhibitors of Candida efflux pumps in yeast, primary screen, S. cerevisiae, Nile Red, multiplex; S. cerevisiae Candida pump triplex; inhibition, % at 10 µM; 330,000 compounds, 0.44% hits;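 active means plate passing quality check with inhibition over a set limit, or well fluorescence over plate mean plus 4 SD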;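 further: Nile Red retained in pooled yeast measured as flow cytometry median fluorescence; 0% = buffer negative control and 100% = Enniatin B positive control; higher means more Nile Red kept so more efflux inhibition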
GalR3 antagonist: GalR3 antagonists in HEK293 cells, primary screen, cell-based, fluorescence readout; Galanin receptor type 3 (Homo sapiens), O60755; HEK293 GalR3-CNG cAMP membrane potential fluorescence; galR3 body fused to GalR1 C-terminus; inhibition, % at 3 µM; 360,000 compounds, 0.44% hits; AID 651719, 2012;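 active means inhibition above the screen-wide average plus 3 SD, cut at about 13% in these data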;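 further: forskolin and galanin both at EC90 stimulate the cells; cAMP rise reported by CNG channel membrane potential dye signal; 0% = forskolin plus galanin with DMSO and 100% = forskolin alone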
Starred values were filed as active, the others as inactive; ? = inconclusive; nt = not tested or not shown. Only some compounds are listed: those with a hit (about 2.9% of all), similar ones and a draw of the others.

SMILES	MC4R barr agon	TAG inh	MC4R antagonist	Calb FLC	Efflux pump inh	GalR3 antagonist
CCc1nc2ccc(C(=O)NCc3ccc4c(c3)OCO4)cn2c1N(C)CCC(C)C	2.4	2.9	14.8	nt	nt	-7.2
CO[C@H]1CN(C)C(=O)c2ccc(NC(=O)C3CCC3)cc2OC[C@H](C)N(Cc2ccccn2)C[C@@H]1C	nt	nt	nt	nt	nt	3.0
Cc1ccc(-c2nc(SC(C)C(=O)NC3CC3)n[nH]2)cc1 (configuration not stated)	-0.7	5.9	0.2	nt	nt	-6.4
Cc1nc2sc(C(=O)Nc3ccccc3)c(N)c2c(C)c1[N+](=O)[O-]	9.3*	33.4	-9.0	0.8	0.0	-5.9
O=C(/C=C/[C@H]1O[C@@H](n2cnc3c(NC(=O)c4ccccc4)ncnc32)[C@H](O)[C@@H]1O)NCC1CCCCC1	nt	nt	nt	nt	nt	-4.3
O=c1c(Cl)c(Cl)cnn1-c1ccccc1	5.0	72.0*	28.1	?	nt	5.6
COC(=O)C1(C(=O)OC)c2ccccc2N(S(=O)(=O)c2ccc(C)cc2)C1CC(=O)c1ccccc1 (configuration not stated)	nt	nt	nt	nt	nt	-6.4
COCc1[nH]nc2c1C(c1cccc(C(F)(F)F)c1)NC2=O (configuration not stated)	nt	nt	nt	nt	nt	-5.3
OC(CNCC1CCCO1)Cn1c2ccccc2c2ccccc21 (configuration not stated)	-1.7	12.2	-5.3	-11.9	0.0	-1.5
COc1ccc(-n2nc(C(=O)NCC(=O)NC(C)C)c3ccccc3c2=O)c(OC)c1	-2.9	nt	1.5	6.2	0.0	-7.1
O=C(OCCO)c1c(C2=CCCCC2)oc2c1C(OCCO)CCC2 (configuration not stated)	nt	nt	nt	nt	nt	-5.7
COc1ccc(/C=C/C(=O)c2cc(F)ccc2OC(=O)c2ccccc2)cc1OC	-0.2	80.4*	-17.5	7.7	0.1	10.4
CCN(CC)c1ccc(/C=N/NC(=O)c2ccc3nc[nH]c3c2)c(O)c1	3.0	34.8	-1.8	109.3*	0.1	nt
O=S(=O)(NCc1nnnn1-c1ccc(F)cc1)c1ccc(F)cc1	0.4	10.0	-1.8	nt	nt	-3.6
COC/C=C/C1=CC2=CC(=O)C(C)(OC(=O)c3cnc4ccccc4n3)C(=O)C2=CN1Cc1ccccc1 (configuration not stated)	-1.4	3.8	-6.0	15.0	0.3	0.9
CC(C)c1ccc2oc(-c3ccc(NC(=O)c4ncn[nH]4)cc3)nc2c1	nt	nt	nt	88.1*	0.1	-4.8
FC(F)(F)c1cccc(Sc2cc(C(F)(F)F)nc(-c3ccccn3)n2)c1	9.1*	nt	12.1	-7.0	0.2	-3.2
CCC(=O)N1CCC(C)(C(=O)NCc2cccc(OC)c2)C1 (configuration not stated)	-1.7	-3.6	1.6	nt	nt	-2.7
CCOc1ccc2nc(NCCNC(=O)Nc3ccccc3)c(C#N)cc2c1	9.6*	21.5	-3.3	13.2	0.3	0.9
COc1ccc(-c2csc(-c3ccccc3)n2)c(OC)c1	-1.1	-6.9	-9.4	98.7*	-0.1	-2.4
C[C@@H]1CCCCO[C@@H](CN(C)C(=O)Nc2ccc3c(c2)OCO3)[C@@H](C)CN([C@H](C)CO)C(=O)c2cc(NC(=O)Nc3ccc(C(F)(F)F)cc3)ccc2O1	nt	nt	nt	nt	nt	-0.7
CNC(=O)COC(=O)c1c2c(nc3ccccc13)CCC2	-2.4	-3.3	1.3	110.1*	0.0	-0.5
C=CC(=O)Nc1cccc(N(C)c2ccnc(Nc3ccc(N4CCN(C)CC4)cc3)n2)c1	-1.1	2.5	-0.5	nt	nt	nt
Cc1ccc(C2c3c(C)nn(-c4ccc([N+](=O)[O-])cc4)c3N=C3C(=O)Nc4ccccc4N32)cc1 (configuration not stated)	nt	nt	nt	62.8	0.5*	nt
CC(C)(C)c1nnc(NC(=O)CCS(=O)(=O)c2ccccc2)s1	0.7	nt	16.4	93.3*	0.0	-6.0
CCn1c(SCC(=O)c2ccc3c(c2)Cc2ccccc2-3)nnc1-c1ccc(N)cc1	10.9*	nt	7.2	-15.1	0.3	-6.8
COc1ccc(-c2c[n+](CC(=O)OC3CC(C)CCC3C(C)C)c3n2CCC3)cc1 (configuration not stated)	5.1	6.6	-0.1	88.0*	0.1	-0.1
CCCCCCCCCCS(=O)(=O)N/N=C/c1ccc(O)cc1	9.0*	14.2	2.3	-56.8	-0.3	-4.0

High-throughput results deposited in PubChem by several laboratories.
